Measured values pooled from the literature.
ADAM17: Disintegrin and metalloproteinase domain-containing protein 17 (ADAM17, Homo sapiens, UniProt P78536)
DYRK2: Dual specificity tyrosine-phosphorylation-regulated kinase 2 (DYRK2, Homo sapiens, UniProt Q92630)

SMILES | target | assay | conditions | inhibition [%]
CC(C)C[C@H](NC(=O)[C@H](Cc1ccccc1)NC(=O)c1cnccn1)B(O)O | Cathepsin G (CTSG, Homo sapiens, UniProt P08311) | enzyme activity, inhibitor | 33 µM | 61.8
CN(CCN1CCC(OC(=O)Nc2ccccc2-c2ccccc2)CC1)C(=O)c1ccc(CN2CCC(C(N)=O)CC2)cc1 | 4-aminobutyrate aminotransferase, mitochondrial (Rattus norvegicus, UniProt P50554) | enzyme activity, inhibitor | 1 µM | -12
CCOC(=O)c1ccc(OC(=O)CCCCCNC(=N)N)cc1 | ADAM17 | enzyme activity, inhibitor | 10 µM | 7
C#Cc1n[nH]c2c(-c3cn([C@@H](C)c4ccccn4)c(=O)[nH]c3=O)cc(F)cc12 | DYRK2 | enzyme activity, inhibitor | 0.1 µM | -0.2
Cn1cc(-c2cccc(N3CCc4c(sc5c4CC(C)(C)C5)C3=O)c2CO)cc(Nc2ccncn2)c1=O | Phosphatidylinositol 4,5-bisphosphate 3-kinase catalytic subunit alpha isoform (PIK3CA, Homo sapiens, UniProt P42336) | enzyme activity, inhibitor | 1 µM | 14
COc1cc(Nc2ncc(F)c(Nc3ccc4c(n3)NC(=O)C(C)(C)O4)n2)cc(OC)c1OC | Mitogen-activated protein kinase kinase kinase 12 (MAP3K12, Homo sapiens, UniProt Q12852) | binding, competition with immobilised ligand | 10 µM | 32
CC(C)C[C@H](CC(=O)NO)C(=O)N[C@H](C(=O)N[C@@H](C)C(=O)NCCN)C(C)(C)C | ADAM17 | enzyme activity, inhibitor | 0.1 µM | 0
c1ccc(C(NCCNC(c2ccccc2)c2ccccc2)c2ccccc2)cc1 | Gamma-aminobutyric acid type B receptor subunit 1 (GABBR1, Homo sapiens, UniProt Q9UBS5) | cell-free assay | 10 µM | -14
COc1c2c(cc3c1OCO3)CC[N+](C)=C2.[Cl-] | Glycogen synthase kinase-3 beta (GSK3B, Homo sapiens, UniProt P49841) | enzyme activity, inhibitor, ADP detection | 100 µM | 9.2
C[C@H](C(=O)N[C@H]1COc2ccccc2[C@@H]1S(C)(=O)=O)c1ccc(F)cc1 | Vasopressin V1b receptor (AVPR1B, Homo sapiens, UniProt P47901) | cell-free assay | 10 µM | 26
O=C(Nc1cccnn1)N1CCN([C@@H]2CCOc3cc(C(F)(F)F)ccc32)CC1 | Motilin receptor (MLNR, Homo sapiens, UniProt O43193) | cell-free assay | 20 µM | -3
C#Cc1n[nH]c2c(-c3cn([C@@H](C)c4ccccc4)c(=O)[nH]c3=O)cc(F)cc12 | DYRK2 | enzyme activity, inhibitor | 0.1 µM | 7.9
